Reference: ChEMBL document CHEMBL1128341, “(+)-cis-4,5,7a,8,9,10,11,11a-octahydro-7H-10-methylindolo[1,7- bc][2,6]-naphthyridine: a 5-HT2C/2B receptor antagonist with low 5-HT2A receptor affinity” (1995)

Experiments:
Rattus norvegicus [1] = experiment: Inhibition of ACTH response to MK-212 by the compound (0.1 mg/Kg) in rats; format: functional
Procedure, shortened: (§1)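 Male Sprague-Dawley rats (200–250 g) received compound (0, 0.1 or 1 mg/kg sc) 20 min before MK-212 sc or solvent. Rats were decapitated 30 min after MK-212, and trunk blood plasma was taken. Rat ACTH was measured by radioimmunoassay (ng/mL), as means ± SEM of eight experiments.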

Rattus norvegicus [2] = experiment: Inhibition of ACTH response to MK-212 by the compound (1 mg/Kg) in rats; format: functional; procedure, shortened: as §1
Rattus norvegicus [3] = experiment: Inhibition of ACTH response to MK-212 by the compound (1 mg/Kg) in rats with solvent; format: functional; procedure, shortened: as §1
[4] = biological target: T1, 5-hydroxytryptamine receptor 1A (Homo sapiens) (UniProt P08908); details: Sus scrofa; Frontal cortex; Membrane
T1 sequence (whole entry): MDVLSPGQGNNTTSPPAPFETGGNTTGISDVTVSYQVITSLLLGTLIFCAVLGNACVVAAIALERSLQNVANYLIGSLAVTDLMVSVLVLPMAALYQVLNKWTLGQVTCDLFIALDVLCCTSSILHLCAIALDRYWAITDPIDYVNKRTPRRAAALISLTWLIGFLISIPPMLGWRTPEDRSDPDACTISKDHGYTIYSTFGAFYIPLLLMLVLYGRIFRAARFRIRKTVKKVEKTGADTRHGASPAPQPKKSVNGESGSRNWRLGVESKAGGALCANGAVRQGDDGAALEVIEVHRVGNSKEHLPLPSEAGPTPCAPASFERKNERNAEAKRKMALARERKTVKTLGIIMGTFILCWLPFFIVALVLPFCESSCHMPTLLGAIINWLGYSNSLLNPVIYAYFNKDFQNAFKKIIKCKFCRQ

[5] = biological target: 5-hydroxytryptamine receptor 1B (Rattus norvegicus) (UniProt P28564)
Chain of 5-hydroxytryptamine receptor 1B (Rattus norvegicus) (P28564 whole entry): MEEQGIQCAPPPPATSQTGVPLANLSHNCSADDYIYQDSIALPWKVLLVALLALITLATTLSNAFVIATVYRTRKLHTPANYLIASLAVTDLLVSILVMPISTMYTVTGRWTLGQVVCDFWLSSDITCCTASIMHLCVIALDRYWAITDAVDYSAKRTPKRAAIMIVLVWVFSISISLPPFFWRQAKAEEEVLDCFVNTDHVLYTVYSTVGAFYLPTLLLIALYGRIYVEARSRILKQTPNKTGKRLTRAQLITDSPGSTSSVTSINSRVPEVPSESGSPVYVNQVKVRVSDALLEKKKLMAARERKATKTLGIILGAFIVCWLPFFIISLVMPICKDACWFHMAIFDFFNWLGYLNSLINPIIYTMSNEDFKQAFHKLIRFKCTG

[6] = biological target: 5-hydroxytryptamine receptor 2A (Rattus norvegicus) (UniProt P14842); details: N1E-115
Chain of 5-hydroxytryptamine receptor 2A (Rattus norvegicus) (P14842 whole entry): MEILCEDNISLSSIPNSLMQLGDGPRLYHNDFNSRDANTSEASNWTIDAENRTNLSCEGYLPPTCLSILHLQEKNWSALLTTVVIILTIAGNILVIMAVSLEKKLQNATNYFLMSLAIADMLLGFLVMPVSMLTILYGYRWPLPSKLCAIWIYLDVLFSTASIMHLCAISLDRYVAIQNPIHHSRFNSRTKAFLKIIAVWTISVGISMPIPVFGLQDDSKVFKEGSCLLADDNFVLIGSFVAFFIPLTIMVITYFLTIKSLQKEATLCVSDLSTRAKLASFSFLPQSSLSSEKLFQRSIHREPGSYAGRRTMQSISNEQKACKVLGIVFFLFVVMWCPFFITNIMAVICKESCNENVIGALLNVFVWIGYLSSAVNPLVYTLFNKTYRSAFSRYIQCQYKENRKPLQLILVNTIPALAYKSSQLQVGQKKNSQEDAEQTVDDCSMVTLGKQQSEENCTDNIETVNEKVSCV

[7] = biological target: T2, 5-hydroxytryptamine receptor 2C (Homo sapiens) (UniProt P28335)
T2 sequence (whole entry): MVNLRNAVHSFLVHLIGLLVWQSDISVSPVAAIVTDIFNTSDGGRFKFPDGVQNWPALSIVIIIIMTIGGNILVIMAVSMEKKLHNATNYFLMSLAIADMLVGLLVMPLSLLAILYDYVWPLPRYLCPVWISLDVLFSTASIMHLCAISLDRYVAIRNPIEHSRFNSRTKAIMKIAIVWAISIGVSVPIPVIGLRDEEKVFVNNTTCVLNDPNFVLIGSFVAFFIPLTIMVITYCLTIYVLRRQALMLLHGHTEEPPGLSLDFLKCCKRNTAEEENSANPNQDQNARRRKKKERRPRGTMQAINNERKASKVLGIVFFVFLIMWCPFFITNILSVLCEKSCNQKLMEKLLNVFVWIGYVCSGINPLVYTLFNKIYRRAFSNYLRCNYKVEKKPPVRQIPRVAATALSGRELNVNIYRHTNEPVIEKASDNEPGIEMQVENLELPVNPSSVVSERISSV

[8] = biological target: Serotonin 3 receptor (5HT3) (Mus musculus) (UniProt Q9JHJ5+P23979); details: Cortex
Chain of Serotonin 3 receptor (5HT3) (Mus musculus) (P23979 whole entry, looked up): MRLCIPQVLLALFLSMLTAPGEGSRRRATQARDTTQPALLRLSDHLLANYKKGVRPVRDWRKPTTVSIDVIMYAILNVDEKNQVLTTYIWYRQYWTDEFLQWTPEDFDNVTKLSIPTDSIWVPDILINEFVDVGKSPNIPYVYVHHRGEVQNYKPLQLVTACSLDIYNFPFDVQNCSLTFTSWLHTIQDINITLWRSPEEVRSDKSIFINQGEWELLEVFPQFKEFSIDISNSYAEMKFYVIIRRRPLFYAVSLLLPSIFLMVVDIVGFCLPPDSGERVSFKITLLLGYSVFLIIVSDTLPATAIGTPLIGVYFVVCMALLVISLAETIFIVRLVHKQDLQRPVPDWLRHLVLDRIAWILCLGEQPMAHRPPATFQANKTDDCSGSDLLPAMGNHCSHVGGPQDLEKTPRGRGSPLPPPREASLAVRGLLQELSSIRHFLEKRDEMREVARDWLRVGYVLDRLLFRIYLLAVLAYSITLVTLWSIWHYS
Chain of Serotonin 3 receptor (5HT3) (Mus musculus) (Q9JHJ5 whole entry, looked up): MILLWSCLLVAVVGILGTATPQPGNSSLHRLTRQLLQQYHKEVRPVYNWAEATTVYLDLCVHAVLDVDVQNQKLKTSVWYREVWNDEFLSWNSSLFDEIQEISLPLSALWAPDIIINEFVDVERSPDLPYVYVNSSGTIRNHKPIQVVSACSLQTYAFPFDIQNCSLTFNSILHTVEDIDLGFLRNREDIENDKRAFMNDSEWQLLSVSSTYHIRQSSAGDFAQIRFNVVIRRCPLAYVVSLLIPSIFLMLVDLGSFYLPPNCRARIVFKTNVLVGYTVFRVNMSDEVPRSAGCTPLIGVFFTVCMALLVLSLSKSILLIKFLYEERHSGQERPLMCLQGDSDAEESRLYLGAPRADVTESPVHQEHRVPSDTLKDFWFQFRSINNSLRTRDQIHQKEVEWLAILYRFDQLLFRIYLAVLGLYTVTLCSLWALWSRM

[9] = biological target: T3, Alpha-1A adrenergic receptor (Bos taurus) (UniProt P18130)
T3 sequence (whole entry): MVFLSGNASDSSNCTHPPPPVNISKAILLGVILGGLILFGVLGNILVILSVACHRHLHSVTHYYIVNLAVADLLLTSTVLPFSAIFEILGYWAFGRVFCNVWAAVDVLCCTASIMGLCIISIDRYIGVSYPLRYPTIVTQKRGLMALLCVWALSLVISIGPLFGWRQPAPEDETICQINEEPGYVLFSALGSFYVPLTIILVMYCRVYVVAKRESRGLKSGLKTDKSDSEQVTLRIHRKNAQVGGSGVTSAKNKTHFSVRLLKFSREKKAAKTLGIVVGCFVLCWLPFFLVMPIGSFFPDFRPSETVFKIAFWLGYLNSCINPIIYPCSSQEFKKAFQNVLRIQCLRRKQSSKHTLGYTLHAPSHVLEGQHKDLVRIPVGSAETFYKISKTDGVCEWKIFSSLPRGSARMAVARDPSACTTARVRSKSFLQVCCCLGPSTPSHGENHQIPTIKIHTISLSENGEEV

[10] = biological target: T4, Alpha-2A adrenergic receptor (Bos taurus) (UniProt Q28838)
T4 sequence (whole entry): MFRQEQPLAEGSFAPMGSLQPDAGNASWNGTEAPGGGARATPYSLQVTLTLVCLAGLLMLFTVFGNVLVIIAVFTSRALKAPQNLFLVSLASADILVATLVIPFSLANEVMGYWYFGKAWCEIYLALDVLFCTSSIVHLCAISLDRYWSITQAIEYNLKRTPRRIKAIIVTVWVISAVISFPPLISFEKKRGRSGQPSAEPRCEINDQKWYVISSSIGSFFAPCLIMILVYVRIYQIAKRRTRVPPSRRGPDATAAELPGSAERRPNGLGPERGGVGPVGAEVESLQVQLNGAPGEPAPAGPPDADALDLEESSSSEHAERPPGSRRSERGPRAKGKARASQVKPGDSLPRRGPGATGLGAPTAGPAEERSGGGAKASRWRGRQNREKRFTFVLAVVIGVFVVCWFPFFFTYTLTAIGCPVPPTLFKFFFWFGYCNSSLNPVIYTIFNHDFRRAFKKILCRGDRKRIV

[11] = biological target: D(2) dopamine receptor (Bos taurus) (UniProt P20288); details: Striatum
Chain of D(2) dopamine receptor (Bos taurus) (P20288 whole entry): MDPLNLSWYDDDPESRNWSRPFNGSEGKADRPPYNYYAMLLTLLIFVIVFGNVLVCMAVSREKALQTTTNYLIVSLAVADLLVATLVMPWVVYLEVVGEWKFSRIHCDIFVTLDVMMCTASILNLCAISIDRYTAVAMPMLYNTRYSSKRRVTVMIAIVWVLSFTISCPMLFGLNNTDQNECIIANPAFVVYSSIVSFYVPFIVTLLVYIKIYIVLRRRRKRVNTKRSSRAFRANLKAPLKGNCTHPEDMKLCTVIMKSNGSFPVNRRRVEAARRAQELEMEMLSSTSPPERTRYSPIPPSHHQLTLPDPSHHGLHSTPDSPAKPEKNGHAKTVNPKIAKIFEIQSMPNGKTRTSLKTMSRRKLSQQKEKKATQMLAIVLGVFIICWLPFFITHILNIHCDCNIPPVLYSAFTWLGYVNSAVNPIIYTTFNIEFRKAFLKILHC

[12] = biological target: D(1A) dopamine receptor (Bos taurus) (UniProt Q95136); details: Striatum
Chain of D(1A) dopamine receptor (Bos taurus) (Q95136 whole entry): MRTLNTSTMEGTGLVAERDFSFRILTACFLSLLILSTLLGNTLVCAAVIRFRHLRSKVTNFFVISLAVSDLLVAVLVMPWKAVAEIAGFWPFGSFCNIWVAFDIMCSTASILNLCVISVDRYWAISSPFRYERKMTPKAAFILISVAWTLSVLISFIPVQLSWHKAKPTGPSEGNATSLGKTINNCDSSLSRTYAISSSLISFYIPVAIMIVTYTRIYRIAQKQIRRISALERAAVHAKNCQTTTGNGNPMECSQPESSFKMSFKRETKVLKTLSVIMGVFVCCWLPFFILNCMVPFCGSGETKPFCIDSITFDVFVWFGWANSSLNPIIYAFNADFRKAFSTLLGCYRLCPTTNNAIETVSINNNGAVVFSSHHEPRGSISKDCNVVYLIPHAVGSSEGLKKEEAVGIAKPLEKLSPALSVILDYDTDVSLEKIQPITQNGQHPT

SMILES | Inhibition (Rattus norvegicus [1]) [ng/mL] | Inhibition (Rattus norvegicus [2]) [ng/mL] | Inhibition (Rattus norvegicus [3]) [ng/mL] | pKD [4] | pKD [5] | pKD [6] | pKD [7] | pKD [8] | pKD [9] | pKD [10] | pKD [11] | pKD [12]
CN1CC[C@@H]2CN3CCc4cccc(c43)[C@@H]2C1 (stereo in doubt; 8) [listing 1 of 2 here] | 165.8 | 95.1 | 38.5 |  |  |  |  |  |  |  |  | 
CN1CC[C@@H]2CN3CCc4cccc(c43)[C@@H]2C1 (stereo in doubt; 8) [listing 2 of 2 here] |  |  |  | 6.1 | 4.6 | 6.2 | 7.8 | 4.7 | 5.6 | 6.5 | < 5 | < 5
CN1CC[C@@H]2CN3CCc4cccc(c43)[C@@H]2C1 (stereo in doubt; 9) |  |  |  | < 5 |  |  |  |  | 6 | 6 | < 5 | < 5
Cc1nc2sccn2c(=O)c1CCN1CCC(=C(c2ccc(F)cc2)c2ccc(F)cc2)CC1 [RITANSERIN] | 204.3 | 95.4 | 37.2 |  |  |  |  |  |  |  |  | 
